Data set [1] has as its system Plasmodium falciparum. Description: Antiplasmodial activity against late trophozoite synchronized chloroquine-resistant Plasmodium falciparum Dd2 reduction in microbial growth at 6.6 nM measured after 12 hrs by YOYO-1 staining-based flow cytometric analysis. Type of data set: functional, organism-based. Put shortly: (§1)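 Dd2 cultures tightly synchronized by magnetic separation and sorbitol were dosed at 5 × EC50 at 6, 18, 30 or 42 h post-invasion. Controls: DHA 50 nM, atovaquone 6.6 nM, DMSO 0.1%. Sampled every 12 h for Giemsa thin smears and for flow cytometry: glutaraldehyde/paraformaldehyde fixation, Triton permeabilization, RNAse, 500 nM YOYO-1, 500,000 events/sample. Three independent biological replicates.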

The subject of data set [2] is Plasmodium falciparum. Description: Parasiticidal activity against chloroquine-resistant Plasmodium falciparum Dd2 infected in RBC assessed as reduction in parasitemia at 6.6 nM incubated for 48 hrs followed by compound washout and then incubated for 96 hrs by Giemsa staining based microscopic analysis. The format is functional, organism-based. Put shortly:
(§2)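 Controls: 0.15% DMSO, DHA 50 nM, atovaquone 6.6 nM. Drug removed by three RPMI washes, then parasitemia followed daily for 96 h by Giemsa thin smears. Three independent biological replicates.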

For data set [3], the system named is Plasmodium falciparum. Nature of the data set: Antiplasmodial activity against late trophozoite synchronized chloroquine-resistant Plasmodium falciparum Dd2 reduction in microbial growth at 6.6 nM measured after 12 hrs by Giemsa staining-based microscopic analysis. Type of data set: functional, organism-based. In short, it runs like this:
as §1

Data set [4] has as its system Plasmodium falciparum. Description: Antiplasmodial activity against late trophozoite synchronized chloroquine-resistant Plasmodium falciparum Dd2 reduction in microbial growth at 5 times of EC50 after 12 hrs by YOYO-1 staining-based flow cytometric analysis. Type of data set: functional, organism-based. In short, it runs like this:
as §1

Data set [5] can be described thus: Stability of compound in mouse liver microsomes assessed as parent compound remaining at 1 uM after 60 mins in presence of NADPH by LC-MS analysis. Type of data set: ADME, Microsome. The conditions noted are these: 1 h. In short, it runs like this:
(§3)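 Mouse liver microsomes (0.5 mg/mL final protein) in 0.1 M phosphate, pH 7.4, with compound at 1 μM, 37 °C with shaking. Aliquots were quenched in cold acetonitrile and centrifuged; LC–MS gave parent peak area at 60 min relative to 0 min.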

Data set [6] deals with Plasmodium falciparum. Description: Antiplasmodial activity against late trophozoite synchronized chloroquine-resistant Plasmodium falciparum Dd2 reduction in microbial growth at 5 times of EC50 after 12 hrs by Giemsa staining-based microscopic analysis. Type of data set: functional, organism-based. Put shortly: as §1
Data set [7] is described as follows: Half life in mouse liver microsomes at 1 uM after 60 mins in presence of NADPH by LC-MS analysis. The format is ADME, Microsome. The conditions noted are these: 1 h. In short, it runs like this: as §3
Data set [8] is described as follows: Intrinsic clearance in mouse liver microsomes assessed as parent compound at 1 uM after 60 mins in presence of NADPH by LC-MS analysis. The format is ADME, Microsome. Put shortly: as §3
Data set [9] relates to Plasmodium falciparum. Description: Potency index, ratio of EC50 for UCF501 to test compound EC50 for antiplasmodial activity against chloroquine-resistant Plasmodium falciparum Dd2 infected in human erythrocytes assessed as reduction in microbial growth after 72 hrs by SYBR green I staining based fluorescence assay. Type of data set: functional, Erythrocyte. Put shortly:
(§4)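 SYBR Green I assay: twofold serial dilutions on P. falciparum cultures at 1% parasitemia, 1% hematocrit, 37 °C, 5% CO₂, 72 h, max 0.1% DMSO. DMSO and CQ as growth and inhibition controls. Plates frozen at −80 °C, thawed, lysed in Tris/saponin/EDTA/Triton buffer with 0.01% SYBR Green I, 1 h dark at room temperature. Fluorescence read at 485 ex/530 em. EC50 by nonlinear dose–response fit.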

For data set [10], the system named is Plasmodium falciparum. Nature of the data set: Antiplasmodial activity against chloroquine-resistant Plasmodium falciparum Dd2 infected in human erythrocytes assessed as reduction in microbial growth after 72 hrs by SYBR green I staining based fluorescence assay. The format is functional, organism-based. The conditions noted are these: Dd2, Erythrocyte. Put shortly: as §4

The next data set relates to HepG2. Description: Cytotoxicity against human HepG2 cells assessed as reduction in cell viability after 48 hrs by MTS assay. Type of data set: cell-based. The conditions noted are these: HepG2, 48 h. Put shortly: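 HepG2 cells were seeded at 2250 per well and grown 24 h at 37 °C, 5% CO₂. Serial dilutions starting at 25 μM were added for a further 48 h. MTS was then added for 3 h at 37 °C and absorbance read at 490 nm. EC₅₀ came from nonlinear dose–response fits.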

For another data set, the system named is Hemozoin. Nature of the data set: Inhibition of beta-hematin formation after 16 hrs by inverted microscopic analysis. The conditions noted are these: dose microM 12.5-200, time 16.0 hrs. In short, it runs like this: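 Hemin (2 mM stock in 0.1 M NaOH; 100 μM final), propionate buffer pH 5.2 and sonicated phosphatidylcholine were incubated with a compound concentration series for 16 h at 37 °C with gentle shaking. Crystals were imaged by inverted microscope before quenching with 7.5% SDS in bicarbonate, pH 9.1. Free hemin was measured at 405 nm against a 0–16 μM calibration. Three independent experiments.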

The subject of data set [11] is Plasmodium falciparum. Nature of the data set: Antiplasmodial activity against synchronous gametocyte early stage of Plasmodium falciparum 3D7 harboring luc7 incubated for 72 hrs by ONE-Glo luciferase assay. The format is functional, organism-based. The conditions noted are these: 3D7, 72 h. Put shortly: (§5)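 Gametocytes of P. falciparum 3D7 luc7 induced by nutrient starvation, cultured in heparin medium to remove asexual stages, Percoll-purified as early (II–III) or late (IV–V) stage. 50,000 gametocytes/well exposed 72 h to a 19-point gradient, 0.038 nM–10 μM. ONE-Glo luciferase read after 5 min. EC50 by nonlinear curve fit; three experiments.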

In data set [12] the test system is Plasmodium berghei. Description: Antiplasmodial activity against Plasmodium berghei ANKA expressing luciferase infected in Swiss Webster mouse at 100 mg/kg, po for 5 days using monophosphate salt form of compound by luminescence based assay. The format is functional, organism-based. Particulars: time 5.0 day. In short, it runs like this:
(§6)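 Female Swiss Webster mice got 10³ RBC infected with luciferase-expressing P. berghei ANKA. From 48 h post-infection, groups of five were gavaged once daily for 5 days in 2% methylcellulose/0.5% Tween 80, against a vehicle control. On day 7, mice received 150 mg/kg D-luciferin in PBS, and bioluminescence was imaged by IVIS as a measure of parasite load.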

In data set [13] the test system is Plasmodium falciparum. Nature of the data set: Parasiticidal activity against chloroquine-resistant Plasmodium falciparum Dd2 infected in RBC assessed as reduction in parasitemia at 5 times of EC50 incubated for 6 to 48 hrs followed by compound washout and then incubated for 96 hrs by Giemsa staining based microscopic analysis. Type of data set: functional, organism-based. The conditions noted are these: time hrs 6-48. In short, it runs like this: as §2

Data set [14] is described as follows: Selectivity index, ratio of EC50 for cytotoxicity against human HepG2 cells to antiplasmodial activity against chloroquine-resistant Plasmodium falciparum Dd2. Type of data set: toxicity, cell-based. Particulars: read-out: Ratio EC50.
The subject of data set [15] is Plasmodium falciparum. Nature of the data set: Antiplasmodial activity against chloroquine-sensitive Plasmodium falciparum 3D7 infected in human erythrocytes assessed as reduction in microbial growth after 72 hrs by SYBR green I staining based fluorescence assay. The conditions noted are these: 3D7, Erythrocyte. Type of data set: functional, organism-based. In short, it runs like this:
as §4

The test system of data set [16] is Plasmodium falciparum. Nature of the data set: Antiplasmodial activity against synchronous gametocyte late stage of Plasmodium falciparum 3D7 harboring luc7 incubated for 72 hrs by ONE-Glo luciferase assay. Type of data set: functional, organism-based. The conditions noted are these: 3D7, 72 h. In short, it runs like this: as §5
Data set [17] is described as follows: Resistant index, ratio of EC50 for antiplasmodial activity against chloroquine-resistant Plasmodium falciparum Dd2 to antiplasmodial activity against chloroquine-sensitive Plasmodium falciparum 3D7. The format is functional.
Data set [18] has as its system Plasmodium berghei. Description: Antiplasmodial activity against Plasmodium berghei ANKA expressing luciferase infected in Swiss Webster mouse at 25 mg/kg, po for 5 days using monophosphate salt form of compound by luminescence based assay. Type of data set: functional, organism-based. Particulars: time 5.0 day. Put shortly:
as §6

Data set [19] is described as follows: Drug level in mouse liver microsomes treated with 6-chloro-2-(4-fluorostyryl)-N-(2-(4-methylpiperazin-1-yl)ethyl)quinolin-4-amine measured up to 60 mins by LC-MS analysis. Type of data set: ADME, Microsome. The conditions noted are these: 1 h. Put shortly:
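Microsomal incubations: mouse liver microsomes at 0.5 mg/mL, 1 μM compound, pH 7.4 phosphate, 37 °C, NADPH-regenerating system. The metabolite mixture was analysed by LC–MS after 15, 30 and 60 min.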

Calls of active or inactive are those of the source. No cut-off for these calls is given here.

For the molecule `O=C1C(O)=C([C@H]2CC[C@H](c3ccc(Cl)cc3)CC2)C(=O)c2ccccc21`, the outcome in the data set with Plasmodium falciparum [1] and with Plasmodium falciparum [3] was inactive. Further, the outcome with Plasmodium falciparum [2] was Active.
For `CN(C)CCNc1cc(/C=C/c2ccc(F)cc2)nc2ccc(Cl)cc12`, the outcome with Plasmodium falciparum [4], with Plasmodium falciparum [6], in the data set with Plasmodium berghei [12], in the data set on Plasmodium falciparum [13] and in the data set with Plasmodium berghei [18] was Active. Moreover, in data set [5], the Stabilty came out at 47.1%. The t1/2 in data set [7] worked out at 55.2 min. Besides, the CLH in data set [8] was 25.1 µL/min/mg. The figures for the “Ratio EC50” value (in the data set on Plasmodium falciparum [9]; in [17]) were 14 and 0.6, respectively. For the same molecule, the EC50 in the data set with Plasmodium falciparum [10] came to 4.8 nM; with HepG2, 5330 nM; in the data set with Plasmodium falciparum [11] it was 591 nM; in the data set with Plasmodium falciparum [15], 8.7 nM; with Plasmodium falciparum [16], 2050 nM. Besides, the inhibition entry in the data set with Hemozoin was “Dose-dependent effect”. For the same molecule, the selectivity ratio in data set [14] stood at 1110.
Turning to `Fc1ccc(/C=C/c2cc(NCCN3CCNCC3)c3cc(Cl)ccc3n2)cc1`, the Drug uptake entry in data set [19] is reported as “Active”.
